{"data": "Published values gathered from unrelated publications", "SLC6A2": "Sodium-dependent noradrenaline transporter (SLC6A2, Homo sapiens, UniProt P23975)", "MPO": "Myeloperoxidase (MPO, Homo sapiens, UniProt P05164)", "FGR": "Tyrosine-protein kinase Fgr (FGR, Homo sapiens, UniProt P09769)", "note": "Protocols differ between the studies behind these lines."}
{"Structure (SMILES)": "CNc1nc(C#Cc2ccc(Cl)s2)nc2c1ncn2[C@H]1[C@H](O)[C@H](O)[C@]2(CC#N)C[C@H]12", "target": "SLC6A2", "test": "transporter uptake, inhibitor, radiometric", "system": "HEK293", "setting": "10 µM", "quantity": "inhibition", "value": "16%"}
{"Structure (SMILES)": "CCCCC[C@H](O)/C=C/[C@H]1C(=O)C[C@H](O)[C@@H]1C/C=C\\CCCC(=O)O", "target": "Prostaglandin D2 receptor (PTGDR, Homo sapiens, UniProt Q13258)", "test": "G protein activation, agonist, BRET", "quantity": "Emax", "value": "101%"}
{"Structure (SMILES)": "CC(C)OCCn1c(=S)[nH]c(=O)c2[nH]ccc21", "target": "MPO", "test": "enzyme activity, inhibitor", "setting": "0.68 µM", "quantity": "remaining activity", "value": "27.6%"}
{"Structure (SMILES)": "CC(C)[C@@H](CN1CCc2ccccc2C1)NC(=O)c1cccc(-c2ccc(F)cc2)c1", "target": "Kappa-type opioid receptor (Oprk1, Mus musculus, UniProt P33534)", "test": "ligand displacement, radioligand", "setting": "10 µM", "quantity": "inhibition", "value": "63.9%"}
{"Structure (SMILES)": "OC[C@@]12C[C@@H]1[C@@H](n1cnc3c(N[C@@H](C4CCC4)C4CC4)nc(C#Cc4ccc(Cl)s4)nc31)[C@H](O)[C@@H]2O", "target": "SLC6A2", "test": "ligand displacement, radioligand", "setting": "10 µM", "quantity": "inhibition", "value": "90%"}
{"Structure (SMILES)": "Cc1cc(O)c(-c2ccc([C@@H](C)CN(C)C)cc2)c2c1[nH]c(=O)c1sccc12", "target": "Extracellular serine/threonine protein kinase FAM20C (FAM20C, Homo sapiens, UniProt Q8IXL6)", "test": "cell-free assay, inhibitor", "setting": "0.1 µM, lysate", "quantity": "inhibition", "value": "-0.829%"}
{"Structure (SMILES)": "CNc1nc(I)nc2c1ncn2[C@H]1[C@H](O)[C@H](O)[C@]2(CC#N)C[C@H]12", "target": "SLC6A2", "test": "ligand displacement, radioligand", "setting": "10 µM", "quantity": "inhibition", "value": "-6%"}
{"Structure (SMILES)": "CCCCC(=O)Nc1ccc(-c2ccc3ncn(CCC)c(=O)c3c2)cn1", "target": "FGR", "test": "binding, competition with immobilised ligand", "setting": "0.5 µM", "quantity": "remaining binding", "value": "100%"}
{"Structure (SMILES)": "OC[C@@]12C[C@@H]1[C@@H](n1cnc3c(Nc4ccccc4)nc(I)nc31)[C@H](O)[C@@H]2O", "target": "SLC6A2", "test": "ligand displacement, radioligand", "setting": "10 µM", "quantity": "inhibition", "value": "5%"}
{"Structure (SMILES)": "COc1ccc(Cl)cc1-c1cc(=O)[nH]c(=S)n1CC(N)=O", "target": "MPO", "test": "enzyme activity, inhibitor", "setting": "10 µM", "quantity": "remaining activity", "value": "2.31%"}
{"Structure (SMILES)": "N#CC[C@@]12C[C@@H]1[C@@H](n1cnc3c(NCc4cccc(Cl)c4)nc(C#Cc4ccc(Cl)s4)nc31)[C@H](O)[C@@H]2O", "target": "SLC6A2", "test": "ligand displacement, radioligand", "setting": "10 µM", "quantity": "inhibition", "value": "76%"}
{"Structure (SMILES)": "C1=C/COCc2cc(ccc2OCCN2CCCC2)Nc2nccc(n2)-c2cccc(c2)COC/1", "target": "FGR", "test": "cell-free assay", "setting": "0.1 µM", "quantity": "remaining signal", "value": "96%"}
{"Structure (SMILES)": "CC(=O)N[C@@H](C)c1cc(Cl)ccc1C1CCN(C(=O)[C@@H]2CN(C(C)(C)C)C[C@H]2c2ccc(F)cc2F)CC1", "target": "Melanocortin receptor 4 (MC4R, Homo sapiens, UniProt P32245)", "test": "cAMP, agonist", "quantity": "Emax", "value": "104%"}
{"Structure (SMILES)": "NC/C(=C\\F)COc1cccc(Cn2c(=S)[nH]c(=O)c3[nH]cnc32)c1", "target": "MPO", "test": "enzyme activity, inhibitor, fluorescence", "setting": "0.3333 µM", "quantity": "inhibition", "value": "98.5%"}
{"Structure (SMILES)": "COc1ccc2oc(-c3ccc4nc(N)oc4c3)c/c(=N\\c3ccccc3NC(=O)CCN)c2c1", "target": "Fibroblast growth factor receptor 1 (FGFR1, Homo sapiens, UniProt P11362, V561M)", "test": "binding", "setting": "1 µM", "quantity": "remaining binding", "value": "97%"}
